Measurements from ChEMBL document CHEMBL1275432, “Daptomycin is effective in treatment of experimental endocarditis due to methicillin-resistant and glycopeptide-intermediate Staphylococcus aureus” (Antimicrob Agents Chemother, 2008).
Values after ≈ are worked out from the molar mass of the structure shown. Active and inactive are the calls of the source.

Legend:
[1] = Cmin in New Zealand White rabbit infected with glycopeptide-intermediate Staphylococcus aureus after 24 hrs; type: ADME, organism-based, Oryctolagus cuniculus; details: in vivo, read-out: Cmin
Summary of the method: (§1)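 Trough serum concentrations were taken in rabbits with catheter-induced aortic valve endocarditis. Infection was 1 ml i.v. via the marginal ear vein: 7 × 10^5 CFU/ml for MRSA or 8 × 10^5 CFU/ml for GISA. Human-simulating pump infusion started 18 h after infection and ran 48 h. Daptomycin was assayed by M. luteus bioassay, vancomycin by immunoturbidimetry.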

[2] = test system: Staphylococcus aureus; assay: Antimicrobial activity against methicillin-resistant Staphylococcus aureus after 72 hrs by Etest; type: functional
[3] = Terminal half-life in human serum at 1 g, iv administered every 12 hrs; type: ADME, organism-based
[4] = test system: Staphylococcus aureus; assay: Bacteriostatic activity against methicillin-resistant Staphylococcus aureus 277 at 0.5 to 4 times MIC by time-kill experiment; type: functional, organism-based
Summary of the method: (§2)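 Time-kill curves per CLSI, run in duplicate. Inoculum was 10^5 CFU/ml, with drug at 0.5–4× MIC. Viable counts were taken at 0, 4 and 24 h. Bactericidal was defined as a ≥3-log CFU reduction at 24 h versus the initial inoculum.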

[5] = Plasma protein binding in New Zealand White rabbit plasma at 1 g, iv administered every 12 hrs; type: ADME, organism-based, Oryctolagus cuniculus; details: read-out: PPB (converted)
[6] = Cmin in New Zealand White rabbit infected with methicillin-resistant Staphylococcus aureus after 24 hrs; type: ADME, organism-based, Oryctolagus cuniculus; details: in vivo, read-out: Cmin; summary of the method: as §1
[7] = test system: Staphylococcus aureus; assay: Bacteriostatic activity against glycopeptide-intermediate Staphylococcus aureus ATCC 700788 at 0.5 to 4 times MIC by time-kill experiment; type: functional, organism-based; summary of the method: as §2
[8] = Terminal half-life in New Zealand White rabbit at 1 g, iv administered every 12 hrs; type: ADME, organism-based, Oryctolagus cuniculus; details: in vivo
Summary of the method: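 The vancomycin line simulated 1 g i.v. q 12 h (30 mg/kg/day in 2 doses). The daptomycin line simulated 6 mg/kg q 24 h. Parameters came from an open 2-compartment model. Daptomycin was measured by disk-plate bioassay with Micrococcus luteus ATCC 9341 (sensitivity 0.5 µg/ml). Vancomycin was measured by latex-boosted immunoturbidimetry (LOD 0.8 µg/ml).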

[9] = Plasma protein binding in New Zealand White rabbit plasma at 6 mg/kg, iv administered every 24 hrs; type: ADME, organism-based, Oryctolagus cuniculus; design: dose 6 mg/kg, route intravenous; details: read-out: PPB (converted)
[10] = test system: Staphylococcus aureus; assay: Antimicrobial activity against methicillin-resistant Staphylococcus aureus 277 by microdilution method; type: functional
Summary of the method: (§3)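 Broth microdilution MIC and MBC per CLSI in cation-adjusted Mueller-Hinton broth. For daptomycin, the broth was adjusted to 50 µg/ml calcium. S. aureus ATCC 29213 was the control strain.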

[11] = Terminal half-life in human serum at 6 mg/kg, iv administered every 24 hrs; type: ADME, organism-based; design: dose 6 mg/kg, route intravenous
[12] = test system: Staphylococcus aureus; assay: Bactericidal activity against glycopeptide-intermediate Staphylococcus aureus ATCC 700788 at 0.5 to 4 times MIC by time-kill experiment; type: functional, organism-based; summary of the method: as §2
[13] = Plasma protein binding in human serum at 6 mg/kg, iv administered every 24 hrs; type: ADME, organism-based; design: dose 6 mg/kg, route intravenous; details: read-out: PPB (converted)
[14] = test system: Staphylococcus aureus; assay: Antimicrobial activity against glycopeptide-intermediate Staphylococcus aureus ATCC 700788 by microdilution method; type: functional; summary of the method: as §3
[15] = AUC in human serum at 6 mg/kg, iv administered every 24 hrs; type: ADME, organism-based; design: dose 6 mg/kg, route intravenous
[16] = test system: Staphylococcus aureus; assay: Bactericidal activity against methicillin-resistant Staphylococcus aureus 277 at 0.5 to 4 times MIC by time-kill experiment; type: functional, organism-based; summary of the method: as §2
[17] = test system: Staphylococcus aureus; assay: Antimicrobial activity against methicillin-resistant Staphylococcus aureus by Etest; type: functional
[18] = Cmax in human serum at 6 mg/kg, iv administered every 24 hrs; type: ADME, organism-based; design: dose 6 mg/kg, route intravenous

Row | Molecule | concentration at 24 h [1] [ng/mL] | MIC [2] [µg/mL] | half-life [3] [h] | Activity [4] | fraction unbound at 12 h [5] | concentration at 24 h [6] [ng/mL] | Activity [7] | half-life [8] [h] | fraction unbound at 24 h [9] | MIC [10] [µg/mL] | half-life [11] [h] | Activity [12] | fraction unbound at 24 h [13] | MBC [14] [µg/mL] | MIC [14] [µg/mL] | AUC at 24 h [15] [µg·h/mL] | Activity [16] | MIC [17] [µg/mL] | Cmax [18] [ng/mL]
1 | CN[C@H](CC(C)C)C(=O)N[C@H]1C(=O)N[C@@H](CC(N)=O)C(=O)N[C@H]2C(=O)N[C@H]3C(=O)N[C@H](C(=O)N[C@H](C(=O)O)c4cc(O)cc(O)c4-c4cc3ccc4O)[C@H](O)c3ccc(c(Cl)c3)Oc3cc2cc(c3O[C@@H]2O[C@H](CO)[C@@H](O)[C@H](O)[C@H]2O[C@H]2C[C@](C)(N)[C@H](O)[C@H](C)O2)Oc2ccc(cc2Cl)[C@H]1O [VANCOMYCIN] | 20000 | 8 (≈ 5.52 µM) | 4.8 | Active | 0.35 | 20000 | Active | 1.3 | – | – | – | – | – | – | – | – | – | – | –
2 | CCCCCCCCCC(=O)N[C@@H](Cc1c[nH]c2ccccc12)C(=O)N[C@H](CC(N)=O)C(=O)N[C@@H](CC(=O)O)C(=O)N[C@@H]1C(=O)NCC(=O)N[C@@H](CCCN)C(=O)N[C@@H](CC(=O)O)C(=O)N[C@H](C)C(=O)N[C@@H](CC(=O)O)C(=O)NCC(=O)N[C@H](CO)C(=O)N[C@@H]([C@H](C)CC(=O)O)C(=O)N[C@@H](CC(=O)c2ccccc2N)C(=O)O[C@@H]1C | – | 0.5 (≈ 0.309 µM) | – | – | – | – | – | – | 0.1 | 0.12 (≈ 0.074 µM) | 9.5 | Active | 0.08 | 1 (≈ 0.617 µM) | 0.5 (≈ 0.309 µM) | 974 | Active | 0.12 (≈ 0.074 µM) | 86000
3 | GENTAMICIN | – | – | – | – | – | – | – | – | – | – | – | – | – | 128 | 0.25 | – | – | – | –
